Shown are actives, neighbours in structure and some others; about 5.2% of the full set was active somewhere.
HCV core dimer = HCV core protein dimerization inhibition; 300,000 compounds, 0.33% hits; TR-FRET GST/Flag-core106 dimerization, 1536-well; inhibition, % at 5 µM;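 active = inhibition above the mean of all tested compounds plus 3 SD, set per screening campaign, cut at about 45% in these data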
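Assay system: tagged HCV core106 pair (GST and Flag); medium: KF-containing HEPES buffer, pH 7.45, DTT, CHAPS, BSA; also added: Eu donor and XL665 acceptor anti-tag antibodies; dosing: 5 µM single dose; timing: compound-protein-antibody incubation 4 h at 22.5 °C; signal: TR-FRET 671 and 617 nm emission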
ZTA DNA inh = ZTA (EBV) inhibition in EBNA-1 counter-screen | ZTA-DNA binding, fluorescence polarization | inhibition, % at 11 µM | P03206 | 320,000 compounds, 0.15% hits; in the data active = inhibition above about 33%
EBNA-1 inh = blocks EBNA-1 binding to DNA. EBNA-1 DNA binding, fluorescence polarization. inhibition, % at 14.8 µM. 300,000 compounds, 0.34% hits; in the data active = inhibition above about 28%
M18AAP inhibitor = blocks P. falciparum M18 aspartyl aminopeptidase. AID 1822. inhibition, % at 7.35 µM. recombinant PfM18AAP, H-Glu-NHMec fluorogenic cleavage. 290,000 compounds, 1.2% hits;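 active = inhibition above the campaign mean inhibition over all tested compounds plus 3 SD, cut at about 28% in these data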;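 also: 0% = plate median of test compound wells and 100% = 2 mM ZnCl2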
ALR inh = human ALR oxidase inhibition via reduced H2O2. P55789. purified ALR, DTT oxidation, H2O2 HRP-luminol luminescence. inhibition, % (concentration not given with the values). 290,000 compounds, 3.8% hits. AID 485317;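 active = mean replicate inhibition above about 79%, with every replicate also reaching it, limit read from the data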
Target sequence (P55789 whole entry, looked up): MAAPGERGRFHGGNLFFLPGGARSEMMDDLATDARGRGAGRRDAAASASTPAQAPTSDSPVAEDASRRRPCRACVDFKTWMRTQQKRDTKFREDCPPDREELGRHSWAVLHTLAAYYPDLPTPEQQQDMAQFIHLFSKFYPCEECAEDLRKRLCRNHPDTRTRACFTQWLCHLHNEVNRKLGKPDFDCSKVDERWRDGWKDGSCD
HCV NS3 hel inh = HCV NS3 helicase inhibition; NS3 helicase DNA unwinding, Cy5 molecular beacon fluorescence; inhibition, % at 10.9 µM; 290,000 compounds, 0.56% hits; AID 1800;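 active = inhibition above the mean of all tested compounds plus 3 SD, set per campaign, cut at about 35% in these data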;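 also: 0% = DMSO wells and 100% = thioflavine S control wells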
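test system = hepatitis C virus NS3 helicase domain fragment enzyme | reagent = annealed dual-labelled DNA beacon duplex, ATP-started | times = 1 h at 25 °C | detection = Cy5 fluorescence, 0 and 60 min reads | read-out basis = percent inhibition from t60/t0 fluorescence ratio | control set = DMSO and thioflavine S | replication = one well per compound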
* hit, by the source's call; / = no result shown.

SMILES	HCV core dimer	ZTA DNA inh	EBNA-1 inh	M18AAP inhibitor	ALR inh	HCV NS3 hel inh
Cc1noc(C)c1CSCC(=O)N(C)CC(=O)Nc1ccc(F)c(F)c1F	-2	6	1	/	-1	/
Oc1c(C(c2ccccc2)N2CCN(Cc3ccccc3)CC2)sc2ncnn12 (stereo not given)	-1	10	-2	29*	-22	-1
CCN(C(=O)CSc1ccc2c(c1)OCCO2)C1CCS(=O)(=O)C1 (stereo not given)	-9	-1	2	6	92*	4
COc1cccc(NC(=O)CSc2nnc(COc3ccc4c(c3)CCCC4)o2)c1	1	14	8	-8	3	3
CCN(c1ccccc1)S(=O)(=O)c1ccc(OC)c(NC(=O)c2ccc(=O)[nH]c2)c1	/	/	/	/	2	/
CCOC(=O)N1CCC(N2Cc3cccc(C(=O)Nc4ccc(N(CC)CC)cc4C)c3C2=O)CC1	14	5	-1	22	50	-17
Cc1sc(NC(=O)CSc2ncn(-c3ccccc3)n2)nc1-c1ccccc1	8	1	-1	5	-4	-17
COc1ccc(C(=O)CC(=O)C(=O)Nc2cccc(F)c2)cc1	5	-10	-2	-11	80*	23
CCN(CC)CCCNC(=O)c1cc2c(-c3ccc(Cl)cc3)nn(C)c2s1	-4	10	-3	3	94*	-76
CCOC(=O)C1C(c2ccc(O)c(O)c2)NC(=S)NC1(O)C(F)(F)F (stereo not given)	-2	-24	7	65*	/	11
CCOC(=O)C1CCN(Cc2ccc(N(C)C)cc2)CC1	1	8	9	5	99*	-4
COc1cc(C(c2c(C)[nH][nH]c2=O)c2c(C)[nH][nH]c2=O)cc([N+](=O)[O-])c1O	-14	-19	-4	27	13	4
O=C(c1nc[nH]c1C(=O)N1CCN(c2ccccc2)CC1)N1CCN(c2ccccc2)CC1	/	0	/	/	93*	/
CCn1c(-c2ccco2)nc2ccccc21	-3	3	1	-1	6	3
Cc1ccc(OCC(=O)c2ccc(Cl)s2)c([N+](=O)[O-])n1	57*	1	3	24	46	11
CCOC(=O)c1c(NC(=O)CSc2nnc(C)c(=O)[nH]2)sc2c1CCCC2	11	-6	-3	6	20	11
Cc1cc(Cn2nc(C(=O)NCc3cccc(C(F)(F)F)c3)cc2-c2ccccc2)on1	-15	16	6	/	/	/
CN(C)S(=O)(=O)c1ccc(Cl)c(NC(=O)CSc2nc3c(cc2C#N)C(=O)CC(C)(C)C3)c1	9	0	-3	-10	15	3
Oc1ccc(Br)cc1-c1cc(-c2ccco2)[nH]n1	11	2	12	1	92*	-7
COc1ccc(-c2nc(CS(=O)CC(=O)NCc3ccc4c(c3)OCO4)c(C)o2)cc1 (stereo not given)	-4	-8	-1	4	99*	-1
CCOc1cc(C(=O)Nc2ccc(S(=O)(=O)NC3=NCCCCC3)cc2)cc(Br)c1OC	2	-16	0	/	3	/
c1ccc(-n2cnc3cc(NCc4cccs4)ccc32)cc1	-29	-2	-4	-2	97*	-11
COc1cccc(CNC(=O)CCc2ccc(OC)c(OC)c2)c1	2	-13	-19	-17	/	14
COc1ccc(-c2cc(C(=O)Nc3cccc(O)c3)no2)cc1	5	16	5	-3	-13	8
Cc1cc(C)nc(N/N=C/c2ccc(N3CCOCC3)cc2)n1	-4	14	1	13	97*	5
SMILES	HCV core dimer	ZTA DNA inh	EBNA-1 inh	M18AAP inhibitor	ALR inh	HCV NS3 hel inh
Cc1cccc(NC(=O)CN2CCc3cc4c(cc3C2)OCCCO4)c1	-17	-12	-7	20	1	-12
c1ccc2[nH]c(C3CC3)nc2c1	6	0	-25	3	-17	-13
COc1cc(/C=N/NC(=O)c2c(-c3ccccc3)noc2C)ccc1O	0	0	-4	4	99*	1
COc1cccc(C(=O)Nc2cc3c(cc2N2CCCC2)n(C)c(=O)n3C)c1	-18	-4	-4	16	99*	4
Cc1ccc(CCNC(=O)C2CCC(=O)N2C2CCCC2)cc1 (stereo not given)	3	-3	-9	-6	-2	0
COc1c(O)cc2oc(-c3ccc(O)cc3)cc(=O)c2c1O	2	-3	0	/	94*	/
COc1cc(C(=O)NCC2CCCCC2)ccc1OCc1c(C)noc1C	/	-5	/	/	0	/
COc1cccc(CNC(=O)c2ccccc2-c2ccccc2)c1	-5	9	0	-3	2	1

Screening data from PubChem.
